The record followed here is ChEMBL document CHEMBL1140647, “Synthesis and evaluation of potent and selective beta3 adrenergic receptor agonists containing heterobiaryl carboxylic acids” (Bioorg Med Chem Lett, 2007).

Data set [1] addresses T1, Beta-3 adrenergic receptor (Homo sapiens, UniProt P13945). The data set can be described thus: Agonist activity at human beta-3 adrenergic receptor expressed in CHO cells assessed as cAMP accumulation. The class given is functional, cell-based. In outline: (§1)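 cAMP accumulation measured in CHO cells expressing the cloned human receptor subtype. Potency given as pEC50; Emax is the fitted maximal response of the concentration-response, expressed as percent of the maximal response to R-(−)-isoproterenol. Values are from n ≥ 3 experiments unless noted (some n = 2), with standard deviation within 10%.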
On the technique in general: Cyclic AMP is a second messenger, typically raised through Gs and lowered through Gi signalling.
Target sequence in this assay (P13945 whole entry): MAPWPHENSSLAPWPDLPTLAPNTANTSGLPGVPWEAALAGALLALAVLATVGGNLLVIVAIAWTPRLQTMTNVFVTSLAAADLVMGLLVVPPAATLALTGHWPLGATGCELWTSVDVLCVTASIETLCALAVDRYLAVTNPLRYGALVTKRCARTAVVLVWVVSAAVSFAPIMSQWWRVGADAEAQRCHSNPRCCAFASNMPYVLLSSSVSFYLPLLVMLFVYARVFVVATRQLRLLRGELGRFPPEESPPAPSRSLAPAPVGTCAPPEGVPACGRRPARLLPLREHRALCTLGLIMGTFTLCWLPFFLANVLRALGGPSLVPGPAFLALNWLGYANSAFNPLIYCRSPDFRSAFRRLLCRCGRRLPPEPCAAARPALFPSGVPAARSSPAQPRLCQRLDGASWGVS

Data set [2] is described as follows: Plasma clearance in dog at 0.2 mg/kg, iv. Also noted: dose 0.2 mg/kg, route intravenous. It counts as ADME, organism-based, Canis lupus familiaris. Put shortly:
(§2)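 Single intravenous dose of 0.2 mg/kg. Plasma drug levels measured by LC–MS/MS, and clearance and half-life derived from them.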

The target in data set [3] is T2, Beta-1 adrenergic receptor (Homo sapiens, UniProt P08588). Description: Agonist activity at human beta-1 adrenergic receptor expressed in CHO cells assessed as cAMP accumulation relative to R-(-)-isoproterenol. It counts as functional, cell-based. In outline: as §1
Target sequence in this assay (P08588 whole entry, looked up): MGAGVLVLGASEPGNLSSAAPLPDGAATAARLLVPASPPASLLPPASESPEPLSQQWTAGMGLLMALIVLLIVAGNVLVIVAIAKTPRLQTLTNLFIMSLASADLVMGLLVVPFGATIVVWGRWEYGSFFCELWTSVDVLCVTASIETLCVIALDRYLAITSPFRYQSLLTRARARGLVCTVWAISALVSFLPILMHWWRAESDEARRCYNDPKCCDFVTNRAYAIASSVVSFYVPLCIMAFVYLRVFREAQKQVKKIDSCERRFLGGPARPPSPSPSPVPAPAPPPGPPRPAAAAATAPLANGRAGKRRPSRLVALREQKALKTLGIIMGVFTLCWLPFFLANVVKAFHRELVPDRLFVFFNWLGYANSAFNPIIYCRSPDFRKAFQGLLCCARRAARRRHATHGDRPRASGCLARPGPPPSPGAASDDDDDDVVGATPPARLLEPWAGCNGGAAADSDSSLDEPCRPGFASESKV
In data set [4] the target is T3, Beta-2 adrenergic receptor (Homo sapiens, UniProt P07550). The data set can be described thus: Agonist activity at human beta-2 adrenergic receptor expressed in CHO cells assessed as cAMP accumulation relative to R-(-)-isoproterenol. It counts as functional, cell-based. Put shortly:
as §1
Target sequence in this assay (P07550 whole entry, looked up): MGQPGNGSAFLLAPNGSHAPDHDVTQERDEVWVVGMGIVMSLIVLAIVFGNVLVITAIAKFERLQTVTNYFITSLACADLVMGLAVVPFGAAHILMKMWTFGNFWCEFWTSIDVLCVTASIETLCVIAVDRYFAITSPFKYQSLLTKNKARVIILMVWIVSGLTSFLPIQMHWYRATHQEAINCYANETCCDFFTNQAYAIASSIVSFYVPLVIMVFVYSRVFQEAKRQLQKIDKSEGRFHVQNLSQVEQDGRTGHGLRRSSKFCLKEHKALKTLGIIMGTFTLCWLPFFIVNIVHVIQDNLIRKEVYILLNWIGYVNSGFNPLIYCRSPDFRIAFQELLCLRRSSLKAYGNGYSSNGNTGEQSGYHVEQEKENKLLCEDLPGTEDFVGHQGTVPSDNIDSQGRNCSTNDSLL

Data set [5] concerns the target T1, Beta-3 adrenergic receptor. Description: Agonist activity at human beta-3 adrenergic receptor expressed in CHO cells assessed as cAMP accumulation relative to R-(-)-isoproterenol. The class given is functional, cell-based. Put shortly:
as §1
Target sequence in this assay (P13945 whole entry, looked up): as the sequence (P13945 whole entry) above

For data set [6], the species on record is Homo sapiens. The data set can be described thus: Selectivity ratio of pEC50 for human beta3 adrenergic receptor over beta-2 adrenergic receptor. Put shortly:
(§3)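 Ratio of […]. pEC50 values come from cAMP accumulation in CHO cells expressing cloned human β1, β2 or β3 receptors.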

Data set [7] addresses T3, Beta-2 adrenergic receptor. Description: Agonist activity at human beta-2 adrenergic receptor expressed in CHO cells assessed as cAMP accumulation. It counts as functional, cell-based. In outline: as §1
Target sequence in this assay (P07550 whole entry): as the sequence (P07550 whole entry, looked up) above
Data set [8] is filed under the species Homo sapiens. Description: Selectivity ratio of pEC50 for human beta-3 adrenergic receptor over beta-1 adrenergic receptor. In outline: as §3
Data set [9] can be described thus: Half life in dog at 0.2 mg/kg, iv. It counts as ADME, organism-based, Canis lupus familiaris. Particulars: in vivo. Details: dose 0.2 mg/kg, route intravenous. In outline:
as §2

Data set [10] addresses T2, Beta-1 adrenergic receptor. The data set can be described thus: Agonist activity at human beta-1 adrenergic receptor expressed in CHO cells assessed as cAMP accumulation. The class given is functional, cell-based. In outline:
as §1
Target sequence in this assay (P08588 whole entry): as the sequence (P08588 whole entry, looked up) above

Data set [11] concerns Mus musculus. Description: Reduction of glucose level in db/db mouse serum at 0.1 mg/kg, po bid for 14 days. It counts as functional. In outline: (§4)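 Male db/db mice, 60 days old at the start of dosing, 10 per group. Dosed by oral gavage twice daily for 14 days in 0.025 M methanesulfonic acid vehicle, with dosing solutions prepared fresh daily. Day 0 baseline taken from 10 exsanguinated mice. Mice were sacrificed on days 7 and 14, and serum glucose was measured on an automated chemistry analyzer against vehicle-treated mice.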

Data set [12] concerns Mus musculus. The data set can be described thus: Reduction of glucose level in db/db mouse serum at 0.03 mg/kg, po bid for 14 days. The class given is functional. In outline:
as §4

For data set [13], the system named is Mus musculus. Description: Reduction of glucose level in db/db mouse serum at 1 mg/kg, po bid for 14 days. It counts as functional. In outline: as §4
The test system of data set [14] is Mus musculus. The data set can be described thus: Reduction of glucose level in db/db mouse serum at 0.3 mg/kg, po bid for 14 days. It counts as functional. Put shortly: as §4

A value given as a limit tells only on which side of the number the result lay.

A word on the EC50: it is the midpoint of the concentration-response curve. By clearance is commonly meant the volume of plasma or blood freed of the substance per unit of time. Low readings indicate a low capacity for elimination, high ones a high capacity for elimination. In general, Emax refers to the maximal effect, on the per cent scale that the assay sets. The term half-life denotes the time needed for the level to fall by half in the phase considered. As to `O=C(O)c1ccsc1-c1cccc(NCCNC[C@H](O)c2cccc(Cl)c2)c1`, the EC50 in data set [1] was 1.26 nM; in [7], 5010 nM; in [10], 3980 nM. In [2], this molecule displayed a clearance of 1.5 mL/min/kg. Further, the Emax in data set [3] is < 2%; in [4], < 5%; in [5], 103%. Moreover, the Selectivity ratio was 4000 in the data set listed under Homo sapiens [6] and 3200 in the data set listed under Homo sapiens [8]. The molecule further showed a half-life in [9] of 1.6 h.
With `C[C@H](CNc1cccc(-c2occc2C(=O)O)c1)NC[C@H](O)c1cccc(Cl)c1`, the results for the 50% effective concentration (EC50) in [1], in data set [7] and in [10] were 0.251 nM, 126 nM and 100 nM, respectively. In data set [2], this molecule displayed a clearance of 5.3 mL/min/kg. The maximal effect (Emax) in data set [3] came to 14%; in data set [4], 38%; in data set [5], 87%. Further, the Selectivity ratio in the data set listed under Homo sapiens [6] came to 500; in the data set listed under Homo sapiens [8], 400. For the same molecule, the half-life in [9] is ≤ 1 h.
Take `C[C@H](CNc1ccc(-c2nc(C(=O)O)co2)cc1)NC[C@H](O)c1cccc(Cl)c1`: the results for the EC50 in data set [1], in [7] and in data set [10] were 15.8 nM, 100 nM and 12.6 nM, respectively. For the same molecule, the Emax in data set [3] was determined as 23%; in [4], 53%; in data set [5], 92%. Also, the Selectivity ratio stood at 6 in the data set listed under Homo sapiens [6] and 0.8 in the data set listed under Homo sapiens [8].
Turning to `C[C@H](CNc1cccc(-c2csc(C(=O)O)n2)c1)NC[C@H](O)c1cccc(Cl)c1`, the EC50 was 2 nM in data set [1], 100 nM in data set [7] and 100 nM in [10]. Besides, the Emax in data set [3] came to 20%; in data set [4], 76%; in data set [5] it was 97%. For the same molecule, the Selectivity ratio in the data set filed under Homo sapiens [6] and in the data set filed under Homo sapiens [8] was 50 each time.
`C[C@H](CNc1ccc(-c2occc2C(=O)O)cc1)NC[C@H](O)c1cccc(Cl)c1`: the EC50 in [1] is 0.316 nM; in data set [7], 79.4 nM; in [10], 20 nM. The clearance in [2] was found to be 5.3 mL/min/kg. Further, the Emax came to 18% in data set [3], 36% in [4] and 85% in [5]. Further, the Selectivity ratio came out at 250 in the data set filed under Homo sapiens [6] and 63 in the data set listed under Homo sapiens [8]. The half-life in data set [9] is ≤ 1 h.
`C[C@H](CNc1cccc(-c2ocnc2C(=O)O)c1)NC[C@H](O)c1cccc(Cl)c1`: the values for the concentration for a half-maximal effect (EC50) in [1], in data set [7] and in [10] were 3.98 nM, 316 nM and 398 nM, respectively. The same molecule showed a clearance in [2] of 5.3 mL/min/kg. For the same molecule, the Emax in data set [3] is 14%; in data set [4], 49%; in data set [5] it was 102%. Besides, the figures for the Selectivity ratio in the data set filed under Homo sapiens [6] and in the data set listed under Homo sapiens [8] were 79 and 100, respectively. Moreover, the half-life in [9] is ≤ 1 h.
For the molecule `C[C@H](CNc1ccc(-c2ocnc2C(=O)O)cc1)NC[C@H](O)c1cccc(Cl)c1`, the half-maximal effective concentration (EC50) in data set [1] was 1.26 nM; in data set [7], 398 nM; in data set [10] it was 25.1 nM. For the same molecule, the clearance in data set [2] stood at 5.3 mL/min/kg. Further, the values for the maximum response (Emax) in data set [3], in data set [4] and in data set [5] were 24%, 55% and 90%, respectively. Also, the Selectivity ratio is 320 in the data set listed under Homo sapiens [6] and 20 in the data set listed under Homo sapiens [8]. For the same molecule, in [9], the half-life is ≤ 1 h.
Regarding `C[C@H](CNc1ccc(-c2csc(C(=O)O)n2)cc1)NC[C@H](O)c1cccc(Cl)c1`, the EC50 in data set [1] was 1.58 nM; in [7] it was 50.1 nM; in [10], 12 nM. Also, the figures for the Emax in data set [3], in [4] and in [5] were 19%, 63% and 100%, respectively. In addition, the figures for the Selectivity ratio in the data set listed under Homo sapiens [6] and in the data set listed under Homo sapiens [8] were 32 and 8, respectively.
As to `O=C(O)c1ccoc1-c1cccc(NCCNC[C@H](O)c2cccc(Cl)c2)c1`, the results for the EC50 in data set [1], in data set [7] and in [10] were 7.94 nM, 2510 nM and 5010 nM, respectively. The molecule further yielded a clearance in data set [2] of 0.65 mL/min/kg. The Emax in data set [3] is < 5%; in data set [4], < 5%; in data set [5] it was 91%. The Activity in the data set with Mus musculus [11] is 255 mg/dL; with Mus musculus [12], 376 mg/dL; in the data set on Mus musculus [13] it was 183 mg/dL; in the data set on Mus musculus [14], 191 mg/dL. Besides, the Selectivity ratio is 320 in the data set listed under Homo sapiens [6] and 630 in the data set filed under Homo sapiens [8]. The same molecule had a half-life in [9] of 6.1 h.
Take `C[C@H](CNc1cccc(-c2sccc2C(=O)O)c1)NC[C@H](O)c1cccc(Cl)c1`: the EC50 in [1] is 0.0631 nM; in data set [7], 794 nM; in data set [10] it was 1260 nM. This molecule registered a clearance in data set [2] of 5.3 mL/min/kg. The Emax in data set [3] is < 7%; in [4], 9%; in [5], 85%. Besides, the Selectivity ratio came to 13000 in the data set listed under Homo sapiens [6] and 20000 in the data set listed under Homo sapiens [8]. In [9], the half-life was ≤ 1 h.
`C[C@H](CNc1ccc(CC(=O)O)cc1)NC[C@H](O)c1cccc(Cl)c1`: the Selectivity ratio in the data set listed under Homo sapiens [6] came to 3; in the data set listed under Homo sapiens [8] it was 5.
Regarding `C[C@H](CNc1ccc(-c2nc(C(=O)O)cs2)cc1)NC[C@H](O)c1cccc(Cl)c1`, the EC50 in data set [1] is 6.31 nM; in data set [7], 50.1 nM; in data set [10] it was 20 nM. The Emax in data set [3] was determined as 21%; in [4], 41%; in data set [5], 100%. The results for the Selectivity ratio in the data set filed under Homo sapiens [6] and in the data set listed under Homo sapiens [8] were 8 and 3, respectively.
On to `C[C@H](CNc1ccc(-c2sccc2C(=O)O)cc1)NC[C@H](O)c1cccc(Cl)c1`, for which the values for the EC50 in data set [1], in data set [7] and in data set [10] were 0.398 nM, 631 nM and 100 nM, respectively. The maximal effect (Emax) was determined as 14% in data set [3], 19% in data set [4] and 96% in [5]. The figures for the Selectivity ratio in the data set filed under Homo sapiens [6] and in the data set listed under Homo sapiens [8] were 1600 and 250, respectively.
Consider `C[C@H](CNc1ccc(CCC(=O)O)cc1)NC[C@H](O)c1cccc(Cl)c1`, for which the values for the Selectivity ratio in the data set listed under Homo sapiens [6] and in the data set filed under Homo sapiens [8] were 16 and 10, respectively.
As to `C[C@H](CNc1cccc(-c2nc(C(=O)O)cs2)c1)NC[C@H](O)c1cccc(Cl)c1`, the results for the EC50 in [1], in data set [7] and in data set [10] were 0.794 nM, 158 nM and 79.4 nM, respectively. The clearance in data set [2] was 5.3 mL/min/kg. In addition, the Emax is 21% in data set [3], 48% in data set [4] and 97% in data set [5]. Moreover, the results for the Selectivity ratio in the data set listed under Homo sapiens [6] and in the data set filed under Homo sapiens [8] were 200 and 100, respectively. Also, the half-life in data set [9] was ≤ 1 h.
Regarding `C[C@H](CNc1cccc(-c2nc(C(=O)O)co2)c1)NC[C@H](O)c1cccc(Cl)c1`, the values for the 50% effective concentration (EC50) in [1], in data set [7] and in data set [10] were 15.8 nM, 126 nM and 158 nM, respectively. For the same molecule, the Emax is 30% in [3], 39% in data set [4] and 115% in data set [5]. Moreover, the Selectivity ratio in the data set filed under Homo sapiens [6] was 8; in the data set filed under Homo sapiens [8], 10.
